Laboratory results reported in ChEMBL document CHEMBL3621114, “Design and Synthesis of Non-Peptide, Selective Orexin Receptor 2 Agonists” (J Med Chem, 2015).
Activity calls are given as the source filed them. The rule behind the calls is not given here.

Columns and labels:
[1] = molecular target: T1, Orexin receptor type 2 (Homo sapiens, UniProt O43614); assay: Agonist activity at human OX2R expressed in CHOK1 cells by NFAT-response luciferase reporter gene assay; format: cell-based; details: cho-k1
T1 sequence (O43614 whole entry): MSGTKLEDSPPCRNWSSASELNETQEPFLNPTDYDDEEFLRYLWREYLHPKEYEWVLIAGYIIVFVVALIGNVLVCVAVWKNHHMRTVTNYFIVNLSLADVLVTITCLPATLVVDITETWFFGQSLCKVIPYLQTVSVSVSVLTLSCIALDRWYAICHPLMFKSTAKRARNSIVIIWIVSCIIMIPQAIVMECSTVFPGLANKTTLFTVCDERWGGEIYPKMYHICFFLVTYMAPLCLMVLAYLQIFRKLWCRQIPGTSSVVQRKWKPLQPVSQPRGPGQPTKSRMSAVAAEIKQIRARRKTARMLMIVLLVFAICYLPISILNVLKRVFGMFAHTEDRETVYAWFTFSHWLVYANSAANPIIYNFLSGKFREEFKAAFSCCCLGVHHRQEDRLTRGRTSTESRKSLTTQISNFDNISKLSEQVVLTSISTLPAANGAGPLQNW

[2] = molecular target: T2, Orexin/Hypocretin receptor type 1 (Homo sapiens, UniProt O43613); assay: Agonist activity at human OX1R expressed in CHOK1 cells by calcium mobilization assay; format: functional, cell-based, CHO-K1
T2 sequence (O43613 whole entry): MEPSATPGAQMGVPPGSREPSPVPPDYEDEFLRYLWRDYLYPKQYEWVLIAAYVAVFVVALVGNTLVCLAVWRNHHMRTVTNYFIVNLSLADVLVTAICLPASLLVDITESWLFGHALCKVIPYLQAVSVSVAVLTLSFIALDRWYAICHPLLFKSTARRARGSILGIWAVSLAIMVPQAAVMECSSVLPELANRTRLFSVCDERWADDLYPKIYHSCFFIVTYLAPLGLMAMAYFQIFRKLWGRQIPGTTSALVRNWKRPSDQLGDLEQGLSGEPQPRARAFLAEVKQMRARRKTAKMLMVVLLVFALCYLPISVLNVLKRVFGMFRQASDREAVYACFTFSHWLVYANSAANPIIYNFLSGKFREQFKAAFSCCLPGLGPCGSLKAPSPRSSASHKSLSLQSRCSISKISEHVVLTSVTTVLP

[3] = molecular target: T3, Orexin receptor type 2 (Homo sapiens) (UniProt O43614); assay: Agonist activity at human OX2R expressed in CHOK1 cells at 10 uM by NFAT-response luciferase reporter gene assay relative to orexin-A; format: cell-based; details: CHO-K1
T3 sequence (whole entry): T1 sequence (O43614 whole entry)

[4] = molecular target: T3, Orexin receptor type 2 (Homo sapiens); assay: Agonist activity at human OX2R expressed in CHOK1 cells at 10 uM by calcium mobilization assay relative to orexin-A; format: functional, cell-based; details: CHO-K1
[5] = molecular target: T4, Orexin/Hypocretin receptor type 1 (Homo sapiens) (UniProt O43613); assay: Agonist activity at human OX1R expressed in CHOK1 cells by calcium mobilization assay relative to orexin-A; format: functional, cell-based; details: CHO-K1
T4 sequence (whole entry): T2 sequence (O43613 whole entry)

[6] = system: Mus musculus; assay: Induction of wakefullness in OX1R/OX2R double knock out C57BL/6J mouse assessed as increase in wake time by measuring EEG/EMG signals at 260 nmol, icv dosed on every other day during light phase; format: functional, organism-based
Summary of the method: (§1)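 Intracerebroventricular injection during the light phase, given at 6 h into the light phase (ZT6). Saline was the vehicle control. Sleep/wake states were scored from EEG/EMG recordings, and the read-out was cumulative time awake within 2 h after dosing. Wild-type C57BL/6J mice and OX1R/OX2R double-knockout mice were used.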

[7] = system: Mus musculus; assay: Induction of wakefullness in C57BL/6J mouse assessed as EEG/EMG signals at 32 to 260 nmol, icv dosed on every other day during light phase; format: functional, organism-based; summary of the method: as §1
[8] = molecular target: T3, Orexin receptor type 2 (Homo sapiens); assay: Agonist activity at human OX2R expressed in CHOK1 cells at 1 uM by calcium mobilization assay relative to orexin-A; format: functional, cell-based; details: CHO-K1
[9] = system: CHO-K1; assay: Selectivity index, ratio of EC50 for human OX1R expressed in CHOK1 cells to EC50 for human OX2R expressed in CHOK1 cells; format: cell-based
[10] = molecular target: T3, Orexin receptor type 2 (Homo sapiens); assay: Agonist activity at human OX2R expressed in CHOK1 cells at 10 uM by calcium mobilization assay relative to orexin-A; details: CHO-K1
[11] = molecular target: T3, Orexin receptor type 2 (Homo sapiens); assay: Agonist activity at human OX2R expressed in CHOK1 cells at 5 uM by NFAT-response luciferase reporter gene assay relative to orexin-A; format: cell-based; details: CHO-K1
[12] = molecular target: T3, Orexin receptor type 2 (Homo sapiens); assay: Agonist activity at human OX2R expressed in CHOK1 cells at 5 uM by calcium mobilization assay relative to orexin-A; format: functional, cell-based; details: CHO-K1
[13] = Stability in pH 8.0 buffer; format: physicochemical
[14] = molecular target: T1, Orexin receptor type 2; assay: biochemical
[15] = molecular target: T1, Orexin receptor type 2; assay: Agonist activity at human OX2R expressed in CHOK1 cells by calcium mobilization assay
[16] = system: Mus musculus; assay: Induction of wakefullness in C57BL/6J mouse assessed as increase in wake time by measuring EEG/EMG signals at 260 nmol, icv dosed on every other day during light phase; format: functional; summary of the method: as §1

In the case of `COc1ccc(-c2cccc(C(=O)N(C)C)c2)cc1C(=O)Nc1cccc(NCCNC(=O)c2cccc(C)c2)c1`, the EC50 [1] is reported as “Not Active” and the EC50 ([2]; cho-k1) is reported as “Not Active”.

For `COc1ccccc1C(=O)NCCNc1cccc(NS(=O)(=O)c2cc(C(C)C)c(C)cc2OC)c1`, the Efficacy [3] was 33% and the Efficacy [4] was 22%.

With `COc1ccc(-c2cccc(C(=O)N(C)C)c2)cc1S(=O)(=O)Nc1cccc(NCCNC(=O)c2ccccc2N(C)C)c1` [listing 1 of 2 here] the Emax [5] was 55%, the Activity [6] was “inactive” and the Activity [7] was “Dose-dependent effect”.

For `COc1ccccc1C(=O)NCCNc1cccc(NS(=O)(=O)c2cc(-c3cccc(C(=O)N(C)C)c3)ccc2OC)c1`, the Emax [8] was 74%, the EC50 ([2]; read-out: EC50) was 5.23 µM and the Emax [5] was 46%. It also gave a Ratio EC50 [9] of 105.

In the case of `CNC(=O)c1cccc(-c2ccc(OC)c(S(=O)(=O)Nc3cccc(NCCNC(=O)c4ccccc4OC)c3)c2)c1`, the Emax [8] is reported as 98%.

`COc1ccccc1C(=O)NCCNc1cccc(NS(=O)(=O)c2cc(-c3cccnc3)ccc2OC)c1` showed an Emax [10] of 88%.

In the case of `Cc1ccc(S(=O)(=O)n2nc(OC(=O)c3c(-c4ccccc4Cl)noc3C)cc2N)cc1`, the Efficacy [11] is reported as 36%, the Efficacy [12] is reported as “inactive” and the Stability [13] is reported as “Unstable”.

For `COc1ccccc1C(=O)N1CCC(CNS(=O)(=O)c2cc(C(C)C)c(C)cc2OC)CC1`, the Efficacy [3] was 16% and the Efficacy [4] was “inactive”.

For `COc1ccccc1C(=O)NCCNc1cc(C)ccc1NS(=O)(=O)c1cc(C(C)C)c(C)cc1OC`, the Efficacy [3] was 9% and the Efficacy [4] was “inactive”.

Compound `COc1ccc(-c2cccc(C(=O)N(C)C)c2)cc1S(=O)(=O)Nc1cccc(NCCNC(=O)c2cccc(C)c2)c1` has an Emax [5] of 100% and a Ki [14] of 0.77 µM.

With `COc1ccc(-c2cccc(C(=O)N(C)C)c2)cc1S(=O)(=O)Nc1cccc(NCCNC(=O)c2cccc(Cl)c2)c1` the EC50 ([2]; read-out: EC50) was 5.72 µM, the Emax [5] was 73% and the Ratio EC50 [9] was 60. It also gave an EC50 [15] of 0.094 µM.

`COc1ccc(-c2cccc(C(=O)N(C)C)c2)cc1S(=O)(=O)Nc1cccc(NCCNC(=O)c2ccccc2N(C)C)c1` [listing 2 of 2 here] showed an EC50 ([2]; read-out: EC50) of 2.75 µM and an EC50 [15] of 0.028 µM.

With `COc1ccccc1C(=O)NCCNc1cccc(NS(=O)(=O)c2cc(-c3ccccc3)ccc2OC)c1` the EC50 [15] was > 10 µM and the Emax [10] was 48%.

For `COc1cccc(-c2ccc(OC)c(S(=O)(=O)Nc3cccc(NCCNC(=O)c4ccccc4OC)c3)c2)c1`, the Emax [8] was 54% and the EC50 [15] was 0.8 µM.

`COc1cccc(C(=O)NCCNc2cccc(NS(=O)(=O)c3cc(-c4cccc(C(=O)N(C)C)c4)ccc3OC)c2)c1` showed an EC50 ([2]; read-out: EC50) of 9.25 µM, an Emax [5] of 49% and a Ratio EC50 [9] of 280.

For `COc1ccccc1C(=O)NCCNc1cccc(NS(=O)(=O)c2cc(-c3cccc(C(=O)N4CCC4)c3)ccc2OC)c1`, the EC50 [15] was 0.235 µM and the Emax [10] was 85%.

With `COc1ccc(-c2cccc(C(=O)N(C)C)c2)cc1S(=O)(=O)Nc1cccc(NCCNC(=O)c2ccccc2N(C)C)c1.Cl` the Time [16] was 53 min.

With `COC(=O)c1cccc(-c2ccc(OC)c(S(=O)(=O)Nc3cccc(NCCNC(=O)c4ccccc4OC)c3)c2)c1` the EC50 [15] was > 10 µM and the Emax [10] was 49%.

For `COc1ccccc1C(=O)NCCNc1ccc(NS(=O)(=O)c2cc(C(C)C)c(C)cc2OC)cc1`, the Efficacy [3] was 18% and the Efficacy [4] was 12%.

For `COc1ccccc1C(=O)NCCNc1cccc(NS(=O)(=O)c2cc(-c3cccc(F)c3)ccc2OC)c1`, the EC50 [15] was > 10 µM and the Emax [10] was 47%.

For `COc1ccccc1C(=O)N[C@H]1CC[C@H](CNS(=O)(=O)c2cc(C(C)C)c(C)cc2OC)CC1`, the Efficacy [3] was 24% and the Efficacy [4] was “inactive”.

In the case of `COc1ccc(-c2cccc(C(=O)N(C)C)c2)cc1S(=O)(=O)Nc1cccc(NCCNC(=O)c2ccccc2Cl)c1`, the EC50 ([2]; read-out: EC50) is reported as 6.13 µM, the Emax [5] is reported as 50% and the Ratio EC50 [9] is reported as 198.

With `COc1ccccc1C(=O)NCCNc1cccc(NS(=O)(=O)c2cc(-c3cccc(N)c3)ccc2OC)c1` the EC50 [15] was > 1 µM and the Emax [10] was 73%.

With `COc1ccc(-c2cccc(C(=O)N(C)C)c2)cc1S(=O)(=O)Nc1cccc(NCCNC(=O)c2ccccc2)c1` the EC50 [15] was > 10 µM.
